pKi: −log10 of the molar value.
biological target: T1, 5-hydroxytryptamine receptor 1A (Rattus norvegicus, UniProt P19327); experiment: In vitro binding affinity towards 5-hydroxytryptamine 1A receptor was determined using radioligand [3H]-8-OH-DPAT
T1 sequence (P19327 whole entry): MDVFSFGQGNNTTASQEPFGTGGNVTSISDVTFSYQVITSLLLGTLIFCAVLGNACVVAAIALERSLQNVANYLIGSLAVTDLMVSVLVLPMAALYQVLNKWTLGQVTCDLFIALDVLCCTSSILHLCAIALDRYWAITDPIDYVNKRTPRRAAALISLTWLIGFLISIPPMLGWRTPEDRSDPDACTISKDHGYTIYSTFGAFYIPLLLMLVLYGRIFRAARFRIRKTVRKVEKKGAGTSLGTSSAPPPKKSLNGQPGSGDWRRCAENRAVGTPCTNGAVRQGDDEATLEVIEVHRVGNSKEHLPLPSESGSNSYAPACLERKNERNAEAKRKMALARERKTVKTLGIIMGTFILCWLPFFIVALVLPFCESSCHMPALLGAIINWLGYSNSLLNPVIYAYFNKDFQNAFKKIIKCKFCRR
Procedure, shortened: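 Rat (male Sprague-Dawley) cerebral cortex membranes, about 1 mg protein, incubated 15 min at 37 °C with 0.6 nM [3H]8-OH-DPAT plus competitor in 50 mM Tris-HCl with 10 nM clonidine and 30 nM prazosin, pH 7.4. Nonspecific binding with 10 µM 5-HT. Triplicates; GF/B filtration, scintillation counting; IC50 curve fit, Ki by Cheng-Prusoff; 2-4 experiments.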

SMILES	pKi
N#Cc1ccccc1N1CCN(CCCn2c(O)c3n(c2=O)CCCC3)CC1	7.48
CCCNC(=O)c1ccccc1N1CCN(CCCn2c(O)c3n(c2=O)CCC3)CC1	< 6.00
CC(C)C(=O)Nc1cccc(N2CCN(CCCn3c(O)c4n(c3=O)CCCC4)CC2)c1	< 6.00

Results, then the compound that gave them:

pKi	SMILES
< 6.00	Nc1cccc(N2CCN(CCCn3c(O)c4n(c3=O)CCC4)CC2)c1
7.48	O=c1n(CCCN2CCN(c3cccc(Br)c3)CC2)c(O)c2n1CCC2
